Source: PubChem
CAL PDZ FP-1: inhibitors of human CAL PDZ peptide binding; Q9HD26; purified CAL PDZ, TMR-peptide fluorescence polarization, 1 h; inhibition, % at 20 µM; actives 0.02% (n = 330,000); AID 504414;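 active = highest replicate inhibition of at least 40%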;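 also: plate controls were DMSO neutral control wells for no effect and unlabeled competitor peptide control wells for full effect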
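Material: tagged CAL PDZ domain; buffer or medium: 25 mM sodium phosphate pH 7.4, 150 mM NaCl, TCEP, IgG, Thesit; compound dosing: single point, 20 µM; schedule: 1 h incubation at room temperature before polarization reading; measured by: FP readout, S and P plane fluorescence; read-out basis: percent inhibition from loss of millipolarization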
CAL PDZ FP-2: inhibitors of human CAL PDZ peptide binding; Q9HD26; purified CAL PDZ, TMR-peptide fluorescence polarization, 1 h; inhibition, % at 24.9 µM; actives 0.92% (n = 300,000);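 active = mean inhibition of at least 30% with at least half of replicates also reaching 30%; inconclusive = no clear call, values can overlap the other calls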;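 also: 0% = DMSO neutral control and 100% = excess unlabeled competitor peptide PRC23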
ERAP1 HTS inh: inhibitors of human ERAP1 aminopeptidase; inhibition, % at 10.7 µM; Q9NZ08; recombinant ERAP1, Leu-AMC fluorescence, 60 min; actives 0.15% (n = 340,000);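 active = mean replicate inhibition of at least 30%, or all replicates individually reaching that 30% level; inactive = mean below 30% and not every replicate reaching it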;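 also: 0% = neutral control wells and 100% = L-leucinethiol positive control wells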
S100A4 inh HTS: blocks human S100A4 binding to myosin IIA peptide | actives 0.14% (n = 360,000) | P26447 | S100A4/TAMRA-MyoIIA peptide fluorescence polarization | inhibition, % at 10.7 µM | AID 652163;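 active = mean inhibition of at least 70% across replicates, with every replicate also reaching that level; inconclusive = mean inhibition reaches 70% but some replicates fall short; inactive = mean inhibition below 70%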
Target sequence (P26447 whole entry, looked up): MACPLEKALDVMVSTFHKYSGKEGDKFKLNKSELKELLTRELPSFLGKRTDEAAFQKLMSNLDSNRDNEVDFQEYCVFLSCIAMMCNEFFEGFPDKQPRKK
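Test system: S100A4 monomer protein; Medium: HEPES pH 7.2 with CaCl2, KCl, NaCl, DTT, Triton; Probe or stimulus: TAMRA-labelled myosin IIA heavy-chain peptide probe, 5 nM; Doses: one dose per compound; Times: polarization read 5 min after assay mix addition, stable 5–60 min; Benchmarks: neutral control DMSO, positive control TFP.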
SIRT5 block: sirtuin-5 (human) deacylase inhibition. Q9NXA8. Purified SirT5, succinyl-peptide AMC, trypsin-coupled fluorescence. AID 652115. actives 1.1% (n = 330,000). inhibition, % at 15 µM; in the data active = inhibition above about 15%; inconclusive = no clear call, values can overlap the other calls
Target sequence (Q9NXA8 whole entry, looked up): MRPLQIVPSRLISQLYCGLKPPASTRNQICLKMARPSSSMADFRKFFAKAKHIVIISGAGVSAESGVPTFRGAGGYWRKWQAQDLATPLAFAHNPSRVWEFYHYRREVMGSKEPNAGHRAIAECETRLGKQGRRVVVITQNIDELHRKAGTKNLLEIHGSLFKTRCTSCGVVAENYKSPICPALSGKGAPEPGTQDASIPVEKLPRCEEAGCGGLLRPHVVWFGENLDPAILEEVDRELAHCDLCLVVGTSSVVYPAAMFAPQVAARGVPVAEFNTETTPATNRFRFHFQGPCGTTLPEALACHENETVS
DENV2 CPE: DENV2-induced cell death inhibition | DENV2-infected cells, cytopathic effect rescue, plate reader | CPE inhibition, % at 9.99 µM | actives 1.7% (n = 350,000) | AID 651640; in the data active = CPE inhibition above about 20%, passing the limit was not always enough; inconclusive = no clear call, values can overlap the other calls; tested in BHK-21 cells;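 also: 0% = median of neutral control wells and 100% = median of positive control wells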
* hit, by the source's call; ? = inconclusive; / = not tested or not shown; + = active, no number. In the library only some 2.9% were active in any assay of this set; here they are far more common.

SMILES | CAL PDZ FP-1 | CAL PDZ FP-2 | ERAP1 HTS inh | S100A4 inh HTS | SIRT5 block | DENV2 CPE
COc1ccc2c3c(n(C)c2c1)[C@@H](CO)N(C(=O)CC1CC1)CC31CN(C(=O)C2CCC2)C1 | / | / | 1.0 | 11.5 | 0.3 | 9.5
CO[C@H]1CN(C)C(=O)c2cc(NC(=O)c3cc(C)on3)ccc2OC[C@@H](C)NC[C@@H]1C | / | / | / | 3.4 | -2.3 | -6.2
COc1ccc(C(=O)NCC(=O)OCC(=O)Nc2cc([N+](=O)[O-])ccc2F)cc1 | 9.5 | + | -3.7 | -3.7 | -0.8 | -4.8
C[C@@H]1CCCCO[C@H](CN(C)C(=O)Nc2ccc3c(c2)OCO3)[C@H](C)CN([C@@H](C)CO)C(=O)c2cc(NC(=O)Nc3cccc4ccccc34)ccc2O1 | / | / | -1.2 | 43.1 | -1.4 | 9.1
CCOC(=O)c1c(SC)n(-c2ccccc2)c(=S)n(-c2ccccc2)c1=O | -0.3 | -6.2 | -1.3 | -3.7 | -5.0 | ?
Nc1nonc1C(=O)NCCNCc1ccccc1OCc1ccccc1F | -1.4 | 74.2* | / | / | / | /
COc1ccc(S(=O)(=O)Nc2ccc3c(c2)C(=O)N([C@@H](C)CO)C[C@H](C)[C@H](CN(C)S(=O)(=O)c2cn(C)cn2)OCCCC[C@@H](C)O3)cc1 | / | / | 0.6 | ? | -7.5 | -14.3
C[C@H]1CN([C@@H](C)CO)C(=O)Cc2cc(NS(=O)(=O)c3ccc(Cl)cc3)ccc2O[C@H]1CN(C)CC1CCCCC1 | / | / | 0.8 | 22.8 | / | -2.0
O=C(C1CC1)N1CC[C@@H]2[C@H]1c1cc(-c3ccc(F)cc3)ccc1N[C@@H]2CO | / | / | / | / | / | 121.7*
CCOC(=O)N1CCN(S(=O)(=O)c2c(C)nc3sccn3c2=O)CC1 | 0.2 | 1.7 | -6.2 | 1.4 | 1.1 | 3.6
ON(CCc1ccncc1)Cc1ccccc1 | -1.3 | / | 0.8 | 72.1* | / | 14.3
O=C(O)CSc1ncccc1C(=O)O | -0.6 | 0.1 | -0.5 | 1.5 | -3.5 | 45.6*
O=C(N/N=C/c1ccoc1)c1ccccc1Br | 9.6 | 39.0* | -0.9 | -2.2 | -1.6 | 5.6
COC(=O)c1ccccc1NC(=O)CSc1nncn1C | -0.4 | 54.7* | 2.9 | -1.2 | -1.3 | 0.6
O=C(Cc1ccccn1)N1CC(=O)N2[C@@H](CO)[C@H](c3ccc(C#CC4CCCC4)cc3)[C@@H]2C1 | / | / | 31.9* | -11.6 | -7.3 | 5.8
COc1ccc([C@H]2N[C@]3(CCCN(Cc4ccc(C)cc4)C3=O)[C@H]3C(=O)N(C)C(=O)[C@@H]23)cc1 | / | / | 13.2 | 7.0 | 39.0* | 5.2
COC(=O)[C@H]1[C@H](CO)[C@H]2Cn3c(ccc(-c4cccc(F)c4)c3=O)[C@H]2N1S(C)(=O)=O | / | / | 4.3 | -4.0 | -18.6 | -12.9
O=C(NC1CCCCC1)[C@H]1[C@H](CO)[C@H]2Cn3c(cccc3=O)[C@@H]1N2CC1CCCC1 | / | / | 3.8 | 5.5 | 3.1 | -1.4
CO[C@@H](C(=O)N(C)C[C@H]1OCc2ccccc2-c2ccccc2C(=O)N([C@H](C)CO)C[C@@H]1C)c1ccccc1 | / | / | 1.0 | -36.8 | -1.1 | 2.6
COc1ccc2c3c(n(C)c2c1)[C@H](CO)N(C(=O)C1CCC1)CC31CN(Cc2cccc(F)c2)C1 | / | / | 4.2 | 8.4 | -9.9 | 22.0*
C[C@@H]1CN([C@@H](C)CO)C(=O)c2cccc(NC(=O)Nc3ccc4c(c3)OCO4)c2O[C@H]1CN(C)Cc1ccc(Oc2ccccc2)cc1 | / | / | 0.5 | -6.4 | 2.4 | -5.4
CCOC(=O)Nc1ccc(C(=O)/C=C/c2ccccc2)cc1 | -1.2 | 79.4* | 3.2 | -2.2 | -1.2 | 2.2
O=C(NCC[C@H]1CC[C@@H](NS(=O)(=O)c2ccc(Oc3ccccc3)cc2)[C@@H](CO)O1)C1CC1 | / | / | 0.9 | -0.9 | 0.9 | -1.3
CCC(=O)N1[C@@H](CO)[C@@H](c2ccc(-c3ccccc3C)cc2)C12CN(C(C)=O)C2 | / | / | 0.6 | 2.4 | -4.4 | 60.1*
COc1ccc(NC(=O)Nc2ccc3c(c2)C(=O)N([C@@H](C)CO)C[C@H](C)[C@H](CN(C)C(=O)Nc2ccccc2)O3)cc1 | / | / | -0.5 | 3.9 | -2.8 | 7.0
C[C@@H]1CN([C@H](C)CO)S(=O)(=O)c2ccc(/C=C/c3ccccc3)cc2O[C@@H]1CN(C)C(=O)NC1CCCC1 | / | / | -0.6 | -4.6 | 21.1* | -2.9
COc1cccc(CNC(=O)[C@H]2[C@H](CO)[C@H]3Cn4c(ccc(-c5ccncc5)c4=O)[C@H]3N2C)c1 | / | / | -2.2 | -1.6 | -0.8 | 137.8*
C[C@H]1CN([C@@H](C)CO)S(=O)(=O)c2ccc(-c3cccc(C(=O)N(C)C)c3)cc2O[C@@H]1CN(C)Cc1ccc2c(c1)OCO2 | / | / | -3.6 | 7.6 | 15.5* | 0.7
